Data on 1 molecule can be found in ChEMBL document CHEMBL4834399, “Pharmacokinetics of Eleven Kratom Alkaloids Following an Oral Dose of Either Traditional or Commercial Kratom Products in Rats” (J Nat Prod, 2021).

As usually defined, the Tmax is the time at which the peak concentration occurs. The AUC(0-t) is the area under the concentration-time curve up to a stated or last time point. One may read the Cmax as the peak of the concentration-time curve.

Series [1] can be described thus: Tmax in Sprague-Dawley rat plasma at 0.13 mg/kg, po administered as LKT formulation measured for 24 hrs by UPLC-MS/MS analysis. Format: ADME, organism-based. In outline: (§1)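 Jugular-cannulated male SD rats (225 ± 25 g, n = 4) were fasted 12–16 h and given one oral gavage of LKT (366 mg/kg) or OPMS liquid (0.8 mL/kg) in water at 4 mL/kg, with dosing normalized to MTG human equivalent dose. Plasma was sampled from predose to 24 h and measured by UPLC–MS/MS (LLOQ 1 ng/mL). Cmax and Tmax were read from the observed data; Cmax/dose was also reported. Mean ± SEM.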

A short description of series [2]: Dose normalized AUC(0 to 24 hrs) in Sprague-Dawley rat plasma at 0.13 mg/kg, po administered as LKT formulation measured for 24 hrs by UPLC-MS/MS analysis. Format: ADME, organism-based. Particulars: in vivo.
Series [3] in a line: AUC(0 to 24 hrs) in Sprague-Dawley rat plasma at 0.13 mg/kg, po administered as LKT formulation measured for 24 hrs by UPLC-MS/MS analysis. It is filed as ADME, organism-based. Also on record: route oral, time 24 hrs, dose 0.13 mg/kg.
Series [4] is described as follows: Dose normalized Cmax in Sprague-Dawley rat plasma at 0.13 mg/kg, po administered as LKT formulation measured for 24 hrs by UPLC-MS/MS analysis. It is filed as ADME, organism-based. Particulars: in vivo. In outline:
as §1

A short description of series [5]: Dose normalized Cmax in po dosed rat plasma. Format: ADME, organism-based. Particulars: in vivo.
A short description of series [6]: Stability of the compound in water-methanol mixture (1:1) assessed as drug recovery. It is filed as physicochemical. Particulars: buffer.
Series [7] in a line: Stability of the compound in rat plasma assessed as drug recovery. Format: ADME, cell-free.
The nature of series [8]: Dose normalized AUC(0 to 24 hrs) in Sprague-Dawley rat plasma at […], po administered as OPMS liquid formulation measured for 24 hrs by UPLC-MS/MS analysis. It is filed as ADME, organism-based. Particulars: in vivo, dose 0.18 mg/kg.
The nature of series [9]: Tmax in Sprague-Dawley rat plasma at […], po administered as OPMS liquid formulation measured for 24 hrs by UPLC-MS/MS analysis. Conditions: dose 0.18 mg/kg. Format: ADME, organism-based.
A short description of series [10]: Dose normalized AUC(0-24 hrs) in po dosed rat plasma. It is filed as ADME, organism-based. Particulars: in vivo.
Series [11] is described as follows: AUC(0 to 24 hrs) in Sprague-Dawley rat plasma at […], po administered as OPMS liquid formulation measured for 24 hrs by UPLC-MS/MS analysis. Also on record: route oral, dose 0.18 mg/kg, time 24 hrs. Format: ADME, organism-based.
Series [12] is described as follows: Dose normalized Cmax in Sprague-Dawley rat plasma at […], po administered as OPMS liquid formulation measured for 24 hrs by UPLC-MS/MS analysis. Particulars: in vivo, dose 0.18 mg/kg. Format: ADME, organism-based.
Series [13] in a line: Cmax in Sprague-Dawley rat plasma at […], po administered as OPMS liquid formulation measured for 24 hrs by UPLC-MS/MS analysis. Also on record: route oral, time 24 hrs, dose 0.18 mg/kg. Format: ADME, organism-based.

Regarding `CC[C@@H]1CN2CCc3c([nH]c4ccccc34)[C@@H]2C[C@@H]1/C(=C\OC)C(=O)OC` [CORYNANRHEIDINE], in series [1], the Tmax came out at 1 h. In addition, the values for the AUC/dose in series [2], in series [8] and in [10] were 63.1 kg·ng·h/mL/mg, 152.2 kg·ng·h/mL/mg and 138.8 kg·ng·h/mL/mg, respectively. Moreover, the values for the AUC(0-t) at 24 h in series [3] and in series [11] were 0.0082 µg·h/mL and 0.0304 µg·h/mL, respectively. In addition, the values for the Cmax/dose in [4], in series [5] and in series [12] were 14 kg·ng/mL/mg, 10.7 ng/mL and 15.6 kg·ng/mL/mg, respectively. Also, the Drug recovery in series [6] is reported as above 80%; in series [7], above 90%. Besides, the time to peak (Tmax) at 24 h in series [9] was found to be 3.1 h. For the same molecule, the highest level in series [13] (Cmax at 24 h) was 3.1 ng/mL.
